Compound activity: PubChem, Sanford-Burnham Center for Chemical Genomics
Hits are enriched below; roughly 1.5% of the tested compounds scored in any of these assays.
CCR6 antagonist – antagonists of human CCR6 receptor. P51684. CHO-K1 CCR6 PathHunter beta-arrestin, luminescence, CCL20-stimulated. inhibition, % at 20 µM. 340,000 compounds, 0.49% hits;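 active means compounds whose inhibition of the agonist-driven luminescence signal at 20 µM reaches about 50%, limit read from the data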;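 further: cells stimulated with CCL20 at 14 nM final; plate controls were DMSO with CCL20 for no effect and DMSO without agonist for full effect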
EBI2 antag – EBI2 (human) antagonism; EBI2 beta-arrestin recruitment, luminescence, 7a,25-OHC stimulated; inhibition, % at 5 µM; P32249; 360,000 compounds, 0.81% hits; in the data active means inhibition above about 38%;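 further: enzyme fragment complementation signal reports receptor beta-arrestin coupling in cells; 0% = agonist plus DMSO wells and 100% = wells without agonist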
Target sequence (P32249 whole entry, looked up, the tested form may be a part): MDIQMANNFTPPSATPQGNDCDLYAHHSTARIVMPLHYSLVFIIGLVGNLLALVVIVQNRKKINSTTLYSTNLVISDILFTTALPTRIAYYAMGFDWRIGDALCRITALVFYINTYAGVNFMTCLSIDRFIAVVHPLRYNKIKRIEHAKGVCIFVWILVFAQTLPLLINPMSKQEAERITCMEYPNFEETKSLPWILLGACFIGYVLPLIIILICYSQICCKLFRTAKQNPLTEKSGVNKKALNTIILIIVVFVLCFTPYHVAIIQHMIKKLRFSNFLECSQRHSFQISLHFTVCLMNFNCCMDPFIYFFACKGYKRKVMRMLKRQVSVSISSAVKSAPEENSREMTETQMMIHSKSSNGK
CXCR6 inh – blocks human CXCR6 beta-arrestin recruitment | O00574 | CHO-K1 PathHunter CXCR6 beta-arrestin, luminescence | inhibition, % at 20 µM | 360,000 compounds, 0.36% hits | AID 602244; in the data active means inhibition above about 34%, passing the limit was not always enough;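 further: antagonist mode with CXCL16 agonist at 10 nM final; 0% = 10 nM CXCL16 with DMSO and 100% = unstimulated wells without agonist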
APJ agonist – agonists of human APJ apelin receptor. P35414. CHO-K1 APJ PathHunter beta-arrestin, luminescence; 0% DMSO wells, 100% apelin. activation, % at 20 µM. 330,000 compounds, 0.11% hits;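 active means activation more than six SD over the plate average, tested at 20 µM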;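 further: 0% = DMSO alone and 100% = apelin-13 at 10 nM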
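Incubation: overnight seeding, 90 min compound at 25 °C, 1 h detection; test system: PathHunter CHO-K1 APJ (AGTRL-1) beta-arrestin reporter cells; amount: 1000 cells/well; doses: one dose, 20 µM compound, 1% DMSO; measured by: beta-gal luminescence; measure: agonist-driven arrestin binding to APJ; benchmarks: negative DMSO alone, positive Apelin-13 at 10 nM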
APJ antagonist – APJ receptor antagonism; AID 2521; inhibition, % at 20 µM; CHO-K1 APJ beta-arrestin complementation, luminescence; 330,000 compounds, 0.32% hits; P35414;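 active means inhibition above about 40% at 20 µM, limit read from the data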;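 further: cells challenged with 10 nM apelin-13 agonist together with compound; plate controls were apelin-13 plus DMSO wells for no effect and DMSO wells lacking apelin-13 for full effect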
EBI2 antag conf – EBI2 (human) antagonism, single concentration confirmation | shares compounds with EBI2 antag | EBI2 beta-arrestin luminescence, 7a,25-OHC antagonism | inhibition, % at 5 µM | 2,400 compounds, 29% hits;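 active means inhibition of at least 50%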
EBI2 agonist – EBI2 agonism counter-screen; 2,400 tested, under 10 active; shares compounds with EBI2 antag; EBI2-expressing cells, agonist mode, luminescence, 60 min; 0% vehicle, 100% 7α,25-dihydroxycholesterol control; activation, % at 5 µM;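 active means activation of at least 50%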
bGal cs – inhibits E. coli beta-galactosidase, counter-screen for EBI2 antagonists; shares compounds with EBI2 antag; 2,400 compounds, 1% hits; AID 652176; purified beta-galactosidase, luminescent Galacton Star, 15 min; inhibition, % at 5 µM;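 active means replicate-average signal at least 3 plate SD below neutral wells, shown as high inhibition, flagging enzyme-inhibiting false positives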;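 further: 0% = DMSO wells with enzyme and 100% = wells lacking enzyme; higher means stronger loss of beta-gal luminescence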
An asterisk follows results filed as active.

How did COc1ccccc1CCC(=O)Oc1ccc(C#N)cc1OC do in these assays?
CCR6 antagonist: 7; EBI2 antag: -11; CXCR6 inh: -1; APJ agonist: 3; APJ antagonist: 16

What do the screens show for `COc1ccc(/C=C/C(=O)OCC(=O)NC(C)CCc2ccccc2)cc1` (stereo unspecified)?
CCR6 antagonist: 15; EBI2 antag: 13; CXCR6 inh: 6; APJ agonist: -2; APJ antagonist: 6

Results for Cc1ccc(C)c(OCCC(=O)N2CCN(S(=O)(=O)c3cc(C)ccc3C)CC2)c1 ?
CCR6 antagonist: 5; EBI2 antag: 66*; CXCR6 inh: 3; APJ agonist: -1; APJ antagonist: 11; EBI2 antag conf: 44; EBI2 agonist: 5; bGal cs: 8

Results for O=C(COC(=O)c1cc[n+]([O-])cc1)Nc1cc([N+](=O)[O-])ccc1Cl ?
CCR6 antagonist: 2; EBI2 antag: -4; CXCR6 inh: -4; APJ agonist: -5; APJ antagonist: 5

How did O=C(NCc1ccc2c(c1)OCO2)c1cc([N+](=O)[O-])ccc1N1CCCCC1 do in these assays?
CCR6 antagonist: 16; EBI2 antag: 83*; CXCR6 inh: 4; APJ agonist: -4; APJ antagonist: 14; EBI2 antag conf: 62*; EBI2 agonist: -2; bGal cs: -14

Results for O=C(/C=C/c1ccc(OCCCF)cc1)NCc1ccc(Cl)cc1 ?
CCR6 antagonist: -8; EBI2 antag: 50*; CXCR6 inh: 0; APJ agonist: -3; APJ antagonist: 0; EBI2 antag conf: 36; EBI2 agonist: 0; bGal cs: 3

What do the screens show for `COc1ccc(CCNC(=O)CNC(=O)c2ccccc2Br)cc1OC`?
CCR6 antagonist: 6; EBI2 antag: 1; CXCR6 inh: -2; APJ agonist: -1; APJ antagonist: 0

What do the screens show for `Cn1cc(S(=O)(=O)N2CCc3ccccc32)cc1C(=O)Nc1ccc(Cl)cc1`?
CCR6 antagonist: 24; EBI2 antag: 46*; CXCR6 inh: -6; APJ agonist: 3; APJ antagonist: -2; EBI2 antag conf: 14; EBI2 agonist: -1; bGal cs: -11

What do the screens show for `CCOC(=O)C1CCN(C(=O)COc2cc(C)c(Br)cc2C)CC1`?
CCR6 antagonist: 12; EBI2 antag: 71*; CXCR6 inh: -6; APJ agonist: -1; APJ antagonist: -3; EBI2 antag conf: 37; EBI2 agonist: 0; bGal cs: -5

How did COc1ccc(C(O)c2nc(/C=C/c3ccc(C(F)(F)F)cc3)cs2)cc1 (stereo unspecified) do in these assays?
EBI2 antag: -6; CXCR6 inh: -12

How did COc1ccc2nc(C)cc(SCC(=O)NNC(=O)COc3ccccc3)c2c1 do in these assays?
CCR6 antagonist: 1; EBI2 antag: 48*; CXCR6 inh: -1; APJ agonist: -1; APJ antagonist: 1; EBI2 antag conf: 20; EBI2 agonist: -1; bGal cs: -6

Results for Cc1ccc(NCCc2ccc(C)nc2)cc1 ?
CCR6 antagonist: -13; EBI2 antag: 47*; CXCR6 inh: -10; APJ agonist: -4; APJ antagonist: 0; EBI2 antag conf: 21; EBI2 agonist: 1; bGal cs: 10

How did COCCOC(=O)c1c(NC(=O)CN2c3ccccc3CC2C)sc(C(N)=O)c1C (stereo unspecified) do in these assays?
CCR6 antagonist: 10; EBI2 antag: 65*; CXCR6 inh: -1; APJ agonist: -1; APJ antagonist: 4; EBI2 antag conf: 31; EBI2 agonist: -1; bGal cs: 3

What do the screens show for `CC(=O)c1nn(-c2cccc(C)c2)cc1C(=O)c1cccc(Br)c1`?
CCR6 antagonist: -4; EBI2 antag: 0; CXCR6 inh: 0; APJ agonist: 7; APJ antagonist: 20

What do the screens show for `Cc1ccnc(NC(=O)CNC(=O)c2sc3ccccc3c2Cl)c1`?
CCR6 antagonist: -14; EBI2 antag: -3; CXCR6 inh: 0; APJ agonist: -1; APJ antagonist: 18

What do the screens show for `COC(=O)C1=C(C)N(Cc2ccc(C)cc2)C(=O)/C1=C\c1cc(OC)c(OC)c(OC)c1`?
CCR6 antagonist: 38; EBI2 antag: 37; CXCR6 inh: 12; APJ agonist: -1; APJ antagonist: 3

Results for CC(=O)N1CCN(c2nnc(-c3ccc(C)cc3)c3ccccc23)CC1 ?
CCR6 antagonist: 9; EBI2 antag: 1; CXCR6 inh: -6; APJ agonist: 0; APJ antagonist: 2

What do the screens show for `O=C1CC2(CCN(C(=O)c3ccc(Br)cc3)CC2)Oc2ccccc21`?
CCR6 antagonist: 9; EBI2 antag: 54*; CXCR6 inh: -6; APJ agonist: -2; APJ antagonist: 3; EBI2 antag conf: 37; EBI2 agonist: 0; bGal cs: 3

Results for O=C(CSc1ccc(Cl)cc1)N1CCN(c2ccc(Cl)cc2[N+](=O)[O-])CC1 ?
CCR6 antagonist: 5; EBI2 antag: 82*; CXCR6 inh: -1; APJ agonist: 0; APJ antagonist: 19; EBI2 antag conf: 76*; EBI2 agonist: 2; bGal cs: 8

Results for COc1ccc(/C=C2\SC(c3ccc(C)cc3)=NC2=O)cc1OC ?
CCR6 antagonist: 8; EBI2 antag: -4; CXCR6 inh: 8; APJ agonist: 3; APJ antagonist: -11

How did CCCCNC(=O)C[C@@H]1C[C@@]2(C(=O)OC)CCCCC=C2N(Cc2cccc3ccccc23)C1=O do in these assays?
EBI2 antag: 0; CXCR6 inh: 3

What do the screens show for `Cc1ccc(C)c(N2CCN(C(=O)c3cc4sccc4n3C)CC2)c1`?
CCR6 antagonist: 2; EBI2 antag: 74*; CXCR6 inh: 3; APJ agonist: -4; APJ antagonist: 5; EBI2 antag conf: 34; EBI2 agonist: -1; bGal cs: -9

How did O=C(COC(=O)Cn1nnc(-c2ccccc2)n1)Nc1cc(F)ccc1F do in these assays?
CCR6 antagonist: 8; EBI2 antag: -1; CXCR6 inh: -10; APJ agonist: -4; APJ antagonist: 2

How did Cc1ccc2cccc(OCC(=O)NCCC3=CCCCC3)c2n1 do in these assays?
CCR6 antagonist: 19; EBI2 antag: 48*; CXCR6 inh: -8; APJ agonist: 0; APJ antagonist: 9; EBI2 antag conf: 24; EBI2 agonist: 1; bGal cs: 2
